The text below walks through data of ChEMBL document CHEMBL5537124, “Unexpected rearrangement of ivermectin in the synthesis of new derivatives with trypanocidal and antiplasmodial activities” (Eur J Med Chem, 2024).

One series concerns HL-60. The series can be described thus: Cytotoxicity against human HL-60 cells assessed as cell growth inhibition measured after 24 hrs by resazurin dye based microplate reader analysis. The class given is toxicity. As to conditions: hl-60, 24 h. Put shortly:
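Seeded at 1 × 10^4 mL-1 (T. b. brucei) or 5 × 10^4 mL-1 (HL-60) in Baltz medium with 16.7 % bovine serum and 0.9 % DMSO. Test compounds given as tenfold dilutions from 100 μM to 1 nM. Incubated at 37 °C, 5 % CO2. Resazurin added after 24 h, then a further 48 h. Absorbance read at 570/630 nm. GI50 obtained by linear interpolation; mean ± SD of three independent experiments.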
For orientation: Alamar Blue is a resazurin reagent that responds to reducing activity.

A short description of series [1]: Selectivity index, ratio of GI50 for human HL-60 cells to GI50 for Trypanosoma brucei brucei 221a. The class given is toxicity. Put shortly: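 Ratio of GI50 for HL-60 to GI50 for T. b. brucei, both from the resazurin growth assay.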
In the next series the test system is Plasmodium berghei. Put plainly: Antiplasmodial activity against luciferase-expressing Plasmodium berghei infected in human Huh-7 cells assessed as reduction in parasitic load pretreated for 1 hr with cells followed by parasite infection and measured 48 hrs post infection by firefly luciferase assay. As to conditions: huh-7. It is filed as functional, organism-based. A digest of the protocol:
(§1)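 Huh7 hepatoma cells in RPMI-1640 with 10 % FCS, seeded at 1 × 10^4 per well and left overnight. Seven compound concentrations, serially diluted from 10 mM DMSO stocks, applied 1 h before infection; DMSO vehicle control. PbGFP-Luciferase sporozoites from An. stephensi salivary glands added 1:1, plates spun 1800 × g for 5 min. Confluency by AlamarBlue at 46 hpi; parasite load by firefly luciferase at 48 hpi. IC50 from nonlinear regression.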

The next series has as its system Huh-7. The series can be described thus: Cytotoxicity against human Huh-7 cells infected with luciferase-expressing Plasmodium berghei assessed as effect on cell confluency pretreated for 1 hr followed by parasite infection and measured 46 hrs post infection by alamar blue staining based analysis. It is filed as toxicity. As to conditions: huh-7, 47 h. Put shortly:
as §1

A further series has as its system Trypanosoma cruzi. Put plainly: Antitrypanosomal activity against trypomastigote form of Trypanosoma cruzi Dm28c expressing beta-galactosidase using chlorophenol red beta-D-galactopyranoside as enzyme substrate measured after 24 hrs by colorimetric analysis. The class given is functional, organism-based.

What is called GI50 is the concentration giving 50% growth inhibition. A word on the IC50: it is the point on the concentration scale where inhibition reaches its midpoint. Broadly, the EC50 is the midpoint of the concentration-response curve. Low values mean a more potent agent, high ones a less potent agent. IVERMECTIN: the 50% growth inhibitory concentration (GI50) in the series on HL-60 was found to be 31.3 µM. The RatioGI50 in series [1] worked out at 2.1. Moreover, the IC50 in the series on Plasmodium berghei was 0.911 µM. Further, the Activity result in the series on Huh-7 was “Non-Toxic”. Besides, in the series on Trypanosoma cruzi, the EC50 was 10.4 µM.
